In ChEMBL document CHEMBL5376022, “Design, synthesis and biological evaluation of novel pyrimidine derivatives as bone anabolic agents promoting osteogenesis via the BMP2/SMAD1 signaling pathway” (RSC Med Chem, 2024):
The source made the active and inactive calls. No cut-off for these calls is given here.

Legend:
Calvarial osteoblast [1] = assay: Induction of osteogenesis in BALB/c mouse calvarial osteoblast cells using PNPP as substrate assessed as increase in ALP activity at 0.1 to 10 nM measured after 48 hrs by spectrophotometry; format: functional, cell-based; conditions: Calvaria, dose 0.1-10 nM
Summary of the method: (§1)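 Neonatal BALB/c calvarial osteoblasts, 2 × 10³ cells per well, adhered 24 h, then exposed to compounds (1 pM to 1 μM range) in osteoblast differentiation medium for 48 h. Cells frozen overnight at −80 or −20 °C, thawed at 37 °C to expose ectoenzyme; p-nitrophenyl phosphate added and ALP activity read at 405 nm. Untreated cells as control.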

Calvarial osteoblast [2] = assay: Cytotoxicity in BALB/c mouse calvarial osteoblast cells at 0.001 to 1000 nM incubated for 48 hrs by MTT assay; format: toxicity, cell-based, Calvaria; conditions: 1 µM, dose 0.001-1000 nM
Summary of the method: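 Primary calvarial osteoblasts from 1–2 day old BALB/c pups (collagenase/dispase digests, α-MEM with 10% FBS) seeded at 2 × 10³ per well. MTT added for 4 h at 37 °C, formazan dissolved in DMSO, absorbance read at 570 nm.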

[3] = Induction of osteogenesis in BALB/c mouse MSC cells assessed as increase in mineral nodule formation at 0.1 nM treated for 21 days with compound refreshment for every 48 hrs by Alizarin red S staining based analysis relative to control; format: functional; conditions: time 21 day
Summary of the method: (§2)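 Bone marrow cells were flushed from the long bones of 6–8-week-old BALB/c mice and seeded at 2 × 10⁶ per well. Medium: 10% FBS, 100 nM dexamethasone, 50 μg mL⁻¹ ascorbic acid and 10 mM β-glycerophosphate. Compound and medium were renewed every 48 h for 21 days. Cells were fixed in 4% paraformaldehyde and stained with Alizarin red (pH 4.2). Stain was eluted with 10% cetylpyridinium chloride for 1 h and read at 595 nm versus control.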

Calvarial osteoblast [4] = assay: Induction of cell proliferation of BALB/c mouse calvarial osteoblast cells at 0.001 nM incubated for 48 hrs by MTT assay relative to control; format: functional, Calvaria
Summary of the method: (§3)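 Primary calvarial osteoblasts from 1–2-day-old neonatal BALB/c pups, released by dispase/collagenase digestion and grown in α-MEM with 10% FBS. Seeded at 2 × 10³ cells per well, treated after 24 h for 48 h in α-MEM with 5% FBS, 10 mM β-glycerophosphate and 50 μg mL⁻¹ ascorbic acid. MTT added for 4 h at 37 °C, formazan dissolved in DMSO, absorbance read at 570 nm versus untreated cells.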

[5] = Induction of osteogenesis in BALB/c mouse MSC cells assessed as increase in mineral nodule formation at 0.001 nM treated for 21 days with compound refreshment for every 48 hrs by Alizarin red S staining based analysis relative to control; format: functional; conditions: time 21 day; summary of the method: as §2
Calvarial osteoblast [6] = assay: Induction of cell proliferation of BALB/c mouse calvarial osteoblast cells at 0.1 nM incubated for 48 hrs by MTT assay relative to control; format: functional, Calvaria; summary of the method: as §3
Calvarial osteoblast [7] = assay: Induction of osteogenesis in BALB/c mouse calvarial osteoblast cells using PNPP as substrate assessed as increase in ALP activity at 0.001 to 10 nM measured after 48 hrs by spectrophotometry; format: functional, cell-based; conditions: Calvaria, dose 0.001-10 nM; summary of the method: as §1

Structure (SMILES) | Activity (Calvarial osteoblast [1]) | Activity (Calvarial osteoblast [2]) | Activity [3] [%] | Activity (Calvarial osteoblast [4]) [%] | Activity [5] [%] | Activity (Calvarial osteoblast [6]) [%] | Activity (Calvarial osteoblast [7])
CCCCCC(=O)Nc1nc(-c2ccc(Cl)cc2)c(Cl)c(-c2cc(OC)c(OC)cc2OC)n1 | Active | Non-Toxic | ~27 | ~18 |  |  | 
COc1cc(OC)c(-c2cc(-c3ccc(Cl)cc3)nc(N)n2)cc1OC | Active | Non-Toxic |  |  |  |  | 
CCCCCC(=O)Nc1nc(-c2ccc(Br)cc2)cc(-c2cc(OC)c(OC)cc2OC)n1 |  | Non-Toxic | ~25 | ~22 | ~24 | ~25 | Active
